Reference: ChEMBL document CHEMBL1126205, “Novel spirosuccinimides with incorporated isoindolone and benzisothiazole 1,1-dioxide moieties as aldose reductase inhibitors and antihyperglycemic agents” (1992)
Blank lines part the entries; values can stand above or below the compound they belong to. The source made the active and inactive calls. The rule behind the calls is not given here.

Key:
[1] = system: Mus musculus; assay: Antihyperglycemic activity measured as percent decrease in mice plasma glucose at 100 mg/Kg/day; format: functional
In short: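 Male db/db (C57BL/KsJ) mice, 4–6 per group, dosed at 100 mg/kg per day. Plasma glucose of the drug-treated group is expressed as percent decrease relative to a vehicle-treated control group. Values are mean ± SE, with p < 0.05 marked.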

[2] = biological target: Aldo-keto reductase family 1 member B1 (Bos taurus) (UniProt P16116); assay: In vitro aldose reductase inhibitory activity measured by NADPH-dependent inhibition of glyceraldehyde reduction in a partially purified bovine lens preparation at 10E-6 M
In short: (§1)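 Aldose reductase partially purified from bovine lens. Inhibition of NADPH-dependent glyceraldehyde reduction is measured at the single stated concentration and reported as percent inhibition, the mean of two determinations.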

[3] = biological target: Aldo-keto reductase family 1 member B1 (Bos taurus) (UniProt P16116); assay: NADPH-dependent inhibition of glyceraldehyde reduction by partially purified aldose reductase from bovine lens at 10e-5 M
In short: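 Partially purified aldose reductase from bovine lens. Inhibition of NADPH-dependent glyceraldehyde reduction was measured at a single test concentration. Values are % inhibition of enzymatic activity, mean of two determinations.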

[4] = system: Rattus norvegicus; assay: In vivo galactitol inhibitory activity measured by its ability to inhibit galactitol accumulation in lens at 6 mg/Kg/day; NS=Not significant (% Inhibition); format: functional, organism-based; conditions: Lens of camera-type eye
In short: (§2)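 Rats (n = 6) fed 20% galactose for 4 days, with compound given in the diet at the stated mg/kg per day. Galactitol accumulation in lens, sciatic nerve or diaphragm is scored as percent inhibition versus the non-treated group, as means of 3–8 drug-treated tissue samples. Dunnett's multiple comparison test applies; NS means p > 0.05.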

[5] = system: Rattus norvegicus; assay: In vivo galactitol inhibitory activity measured by its ability to inhibit galactitol accumulation in diaphragm at 10 mg/Kg/day; format: functional; in short: as §2
[6] = system: Rattus norvegicus; assay: In vivo galactitol inhibitory activity measured by its ability to inhibit galactitol accumulation in sciatic nerve at 3 mg/Kg/day; NS=Not significant (% Inhibition); format: functional, organism-based
In short: (§3)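 Rats (n = 6) fed 20% galactose for 4 days, with compound given in the diet at the stated daily dose. Galactitol accumulation was measured in lens, sciatic nerve and diaphragm, and % inhibition was taken versus the nontreated group. Means are from three to eight drug-treated tissue samples. Dunnett's multiple comparison test was applied, with p > 0.05 reported as not significant.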

[7] = system: Rattus norvegicus; assay: In vivo galactitol inhibitory activity measured by its ability to inhibit galactitol accumulation in sciatic nerve at 10 mg/Kg/day; NS=Not significant (% Inhibition); format: functional, organism-based; in short: as §3
[8] = system: Rattus norvegicus; assay: In vivo galactitol inhibitory activity measured by its ability to inhibit galactitol accumulation in diaphragm at 3 mg/Kg/day; NS=Not significant (% Inhibition); format: functional, organism-based; in short: as §2
[9] = system: Rattus norvegicus; assay: In vivo galactitol inhibitory activity measured by its ability to inhibit galactitol accumulation in lens at 3 mg/Kg/day; NS=Not significant (% Inhibition); format: functional, organism-based; conditions: Lens of camera-type eye; in short: as §2
[10] = system: Rattus norvegicus; assay: In vivo galactitol inhibitory activity measured by its ability to inhibit galactitol accumulation in lens at 10 mg/Kg/day; NS=Not significant (% Inhibition); format: functional; conditions: Lens of camera-type eye; in short: as §2
[11] = biological target: Aldo-keto reductase family 1 member B1 (Bos taurus) (UniProt P16116); assay: In vitro aldose reductase inhibitory activity measured by NADPH-dependent inhibition of glyceraldehyde reduction in a partially purified bovine lens preparation at 10E-7 M; in short: as §1
[12] = system: Rattus norvegicus; assay: In vivo galactitol inhibitory activity measured by its ability to inhibit galactitol accumulation in diaphragm at 6 mg/Kg/day; format: functional; in short: as §2
[13] = system: Rattus norvegicus; assay: In vivo galactitol inhibitory activity measured by its ability to inhibit galactitol accumulation in sciatic nerve at 6 mg/Kg/day; NS=Not significant (% Inhibition); format: functional, organism-based; in short: as §3
[14] = system: Rattus norvegicus; assay: In vivo galactitol inhibitory activity measured by its ability to inhibit galactitol accumulation in sciatic nerve at 6 mg/Kg/day; format: functional; in short: as §3
[15] = system: Rattus norvegicus; assay: In vivo galactitol inhibitory activity measured by its ability to inhibit galactitol accumulation in diaphragm at 6 mg/Kg/day; NS=Not significant (% Inhibition); format: functional, organism-based; in short: as §2

SMILES: CCCCN1C2(CC(=O)NC2=O)c2ccccc2S1(=O)=O (stereo not given)
Decrease [1]: <15%

SMILES: CN1C(=O)c2cc(Br)ccc2C12CC(=O)NC2=O (stereo not given)
inhibition [4]: inactive | inhibition in vivo at 10 mg/kg/day [5]: 39% | inhibition [6]: inactive | inhibition [2]: 71% | inhibition [7]: inactive | Decrease [1]: <15% | inhibition [8]: inactive | inhibition [9]: inactive | inhibition [10]: inactive | inhibition [11]: 27% | inhibition in vivo at 6 mg/kg/day [12]: 27% | inhibition [13]: inactive

SMILES: Cc1cc(Br)ccc1CN1C2(CC(=O)NC2=O)c2ccccc2S1(=O)=O (stereo not given)
Decrease [1]: <15%

SMILES: COc1ccc2c(C(=S)N(C)CC(=O)O)cccc2c1C(F)(F)F [TOLRESTAT]
inhibition [4]: inactive | inhibition in vivo at 6 mg/kg/day [12]: 80% | inhibition in vivo at 6 mg/kg/day [14]: 53%

SMILES: O=C1CC2(C(=O)N1)c1ccccc1S(=O)(=O)N2Cc1ccc(Cl)cc1Cl (stereo not given)
Decrease [1]: 19%

SMILES: CN1C(=O)c2ccc(Cl)cc2C12CC(=O)NC2=O (stereo in doubt; 32)
inhibition [4]: inactive | inhibition [2]: 80% | inhibition [11]: 37%

SMILES: CN1C(=O)c2ccc([N+](=O)[O-])cc2C12CC(=O)NC2=O (stereo not given)
inhibition [6]: inactive | inhibition [2]: 77% | Decrease [1]: <15% | inhibition [8]: inactive | inhibition [9]: inactive | inhibition [11]: 32%

SMILES: O=C1CC2(C(=O)N1)c1ccccc1C(=O)N2Cc1c(F)cccc1Cl (stereo not given)
Decrease [1]: <15%

SMILES: CSc1ccc2c(c1)C(=O)N(C)C21CC(=O)NC1=O (stereo not given)
inhibition [6]: inactive | inhibition [2]: 60% | Decrease [1]: <15% | inhibition [8]: inactive | inhibition [9]: inactive

SMILES: O=C1CC2(C(=O)N1)c1ccccc1S(=O)(=O)N2CCCCc1ccc(Cl)cc1 (stereo not given)
Decrease [1]: 20%

SMILES: O=C1CC2(C(=O)N1)c1ccccc1S(=O)(=O)N2Cc1ccc(F)cc1 (stereo not given)
Decrease [1]: <15%

SMILES: O=C1CC2(C(=O)N1)c1ccccc1C(=O)N2Cc1ccccc1 (stereo not given)
Decrease [1]: 22%

SMILES: O=C1CC2(C(=O)N1)c1ccccc1S(=O)(=O)N2Cc1cccc(Br)c1 (stereo not given)
Decrease [1]: <15%

SMILES: Cc1oc(-c2ccccc2)nc1CCN1C2(CC(=O)NC2=O)c2ccccc2S1(=O)=O (stereo not given)
Decrease [1]: <15%

SMILES: Cc1oc(-c2ccccc2)nc1CCOc1ccc(N2C3(CC(=O)NC3=O)c3ccccc3S2(=O)=O)cc1 (stereo not given)
Decrease [1]: <15%

SMILES: O=C1CC2(C(=O)N1)c1ccccc1S(=O)(=O)N2Cc1c(F)c(F)c(F)c(F)c1F (stereo not given)
Decrease [1]: <15%

Further lines, with some results ahead:

inhibition [2]: 24% | inhibition [3]: 67%
SMILES: O=C1CC2(C(=O)N1)c1ccccc1S(=O)(=O)N2Cc1ccc(Oc2ccccc2)cc1 (stereo not given)
Decrease [1]: <15%

inhibition [2]: 20% | inhibition [3]: 57%
SMILES: O=C1CC2(C(=O)N1)c1ccccc1S(=O)(=O)N2Cc1ccc2ccccc2c1 (stereo not given)
Decrease [1]: <15%

inhibition [2]: 15% | inhibition [3]: 54%
SMILES: O=C1CC2(C(=O)N1)c1ccccc1S(=O)(=O)N2Cc1ccc(-c2ccccc2)cc1 (stereo not given)
Decrease [1]: <15%

inhibition [3]: 0%
SMILES: O=C1CC2(C(=O)N1)c1ccccc1S(=O)(=O)N2CCc1ccc(Br)cc1 (stereo not given)
Decrease [1]: 25%

inhibition [3]: 0%
SMILES: O=C1CC2(C(=O)N1)c1ccccc1S(=O)(=O)N2c1ccc(Br)cc1 (stereo not given)
Decrease [1]: <15%

inhibition [2]: 56%
SMILES: COc1ccc2c(c1)C(=O)N(C)C21CC(=O)NC1=O (stereo not given)
inhibition [6]: inactive | Decrease [1]: <15% | inhibition [8]: inactive | inhibition [9]: inactive

inhibition [3]: 0%
SMILES: O=C(O)CN1C2(CC(=O)NC2=O)c2ccccc2S1(=O)=O (stereo not given)

inhibition [2]: 82% | inhibition [11]: 39%
SMILES: CN1C(=O)c2ccc(Cl)cc2C12CC(=O)NC2=O (single isomer, unassigned; (+))

inhibition [2]: 49% | inhibition [11]: 14%
SMILES: COC(=O)c1ccc2c(c1)C1(CC(=O)NC1=O)N(C)C2=O (stereo not given)
inhibition [4]: inactive | inhibition in vivo at 10 mg/kg/day [5]: 16% | inhibition [6]: inactive | inhibition [7]: inactive | Decrease [1]: <15% | inhibition [8]: inactive | inhibition [9]: inactive | inhibition [10]: inactive | inhibition [15]: inactive | inhibition [13]: inactive

inhibition [2]: 0%
SMILES: CCCCN1C(=O)c2ccccc2C12CC(=O)NC2=O (stereo not given)
Decrease [1]: <15%
